Assay [1] deals with Mus musculus. The experiment in a line: Percentage change in plasma glucose after 4 days of treatment in db/db mouse at 5 mg/kg (po) in a postprandial assay. In kind it is functional. The method in brief:
(§1)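 Male db/db (C57BL/KsJ) mice; postprandial assay after 4 days of oral dosing. Result is % change in plasma glucose relative to the vehicle-treated group. Values are mean ± SE with 4–6 mice per group; p < 0.05 flagged.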

Assay [2] concerns Mus musculus. Briefly: Percentage change in plasma glucose after 4 days of treatment in db/db mouse at 1 mg/kg (po) in a postprandial assay. The format is functional. In a few lines:
as §1

For assay [3], the system named is Mus musculus. The experiment in a line: Percentage change in plasma glucose after 4 days of treatment in db/db mouse at 100 mg/kg (po) in a postprandial assay. In kind it is functional. The method in brief:
as §1

Assay [4] deals with Mus musculus. Briefly: Plasma glucose after treatment in obese ob/ob mice at 20 mg/kg (po). In kind it is functional. In a few lines:
(§2)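 Female obese ob/ob (C57BL/6J) mice, 3-5 months old, fed ad libitum. Oral gavage once daily for 10 days, vehicle 0.2 mL 2% Tween 80/saline (w/v). Decapitated 4 h after the last dose; blood assayed for glucose. Mean ± SEM; p < 0.05 versus vehicle.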

In assay [5] the test system is Mus musculus. Briefly: Percentage change in plasma glucose after 4 days of treatment in db/db mouse at 20 mg/kg (po) in a postprandial assay. In kind it is functional. In a few lines:
as §1

Assay [6] deals with Mus musculus. Briefly: Plasma glucose after treatment in obese ob/ob mice at 200 mg/kg (po). The format is functional. In a few lines:
as §2

In assay [7] the test system is Mus musculus. Briefly: Plasma glucose after treatment in obese ob/ob mice at 50 mg/kg (po). The format is functional. In a few lines: as §2
The subject of assay [8] is Mus musculus. The experiment in a line: Plasma glucose after treatment in obese ob/ob mice at 5 mg/kg (po). The format is functional. In a few lines: as §2
The subject of assay [9] is Rattus norvegicus. The experiment in a line: Plasma glucose levels of nondiabetic rats after 0 hour of drug administration (25 mg/Kg, po). In kind it is functional. The method in brief:
(§3)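 Single oral dose to male Sprague-Dawley nondiabetic rats. Tail-tip blood sampled before dosing and at 1, 2 and 4 h after dosing for plasma glucose. Mean ± SE, n = 5 per group; compared with the respective vehicle group.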

The subject of assay [10] is Rattus norvegicus. The experiment in a line: Plasma glucose levels of nondiabetic rats after 1 hour of drug administration (25 mg/Kg, po). In kind it is functional. The method in brief: as §3
The subject of assay [11] is Rattus norvegicus. The experiment in a line: Plasma glucose levels of nondiabetic rats after 2 hour of drug administration (25 mg/Kg, po). In kind it is functional. In a few lines: as §3
In assay [12] the test system is Rattus norvegicus. The experiment in a line: Plasma glucose levels of nondiabetic rats after 4 hour of drug administration (25 mg/Kg, po). The format is functional. The method in brief: as §3
In assay [13] the test system is Mus musculus. The experiment in a line: Percentage change in plasma glucose after 4 days of treatment in db/db mouse at 5 mg/kg (po) in a postprandial assay.
The subject of assay [14] is Mus musculus. Briefly: Percentage change in plasma glucose after 4 days of treatment in db/db mouse at 1 mg/kg (po) in a postprandial assay.
The mark [15] stands for this setting: dose 5 mg/kg, in the assay text read “5 mg/kg” for “100 mg/kg”.

Where “and” joins values, the source holds several entries; their conditions need not be identical. Identical values can stand only once. Where only a bound is given, the exact number is not on record here.

In the case of `O=S1NC(Cc2ccc3ccc(Cl)cc3c2)=NO1` (stereo not given), in the assay with Mus musculus [1], the Change is reported as less than -15%.
On to `O=S1NC(Cc2cc3ccccc3cc2Cl)=NO1` (stereo not given), for which the Change in the assay with Mus musculus [2] was less than -15%; with Mus musculus [3] (setting [15]), -44%.
Turning to `O=S1NC(Cc2ccc3ccccc3c2F)=NO1` (stereo not given), the Change is listed as less than -15% in the assay on Mus musculus [2] and -39% with Mus musculus [3] (setting [15]).
`Cc1c(CC2=NOS(=O)N2)ccc2ccccc12` (stereo not given): the Change in the assay with Mus musculus [3] (dose 100 mg/kg) was -36% and -20%.
In turn, `CC1(COc2ccc(CC3SC(=O)NC3=O)cc2)CCCCC1` (stereo not given) [CIGLITAZONE] returned a Glucose level with Mus musculus [4] of 189 mg/dL.
As to `O=S1NC(CSc2ccc3ccccc3c2)=NO1` (stereo not given), the Change in the assay with Mus musculus [5] is listed as -40%.
In the case of `Cc1cc2ccccc2c(Br)c1CC1=NOS(=O)N1` (stereo not given), the Change with Mus musculus [2] is less than -15%; with Mus musculus [1] it was -34%.
With `O=S1NC(Cc2ccc3c(C(F)(F)F)cccc3c2)=NO1` (stereo not given), the Change is listed as less than -15% in the assay on Mus musculus [2] and -30% in the assay on Mus musculus [3] (setting [15]).
Regarding `O=S1NC(Cc2ccc3ccccc3c2)=NO1` (stereo not given), the Change with Mus musculus [5] is listed as -37%; with Mus musculus [1], less than -15%.
Regarding `CSc1ccc(Br)c2ccc(CC3=NOS(=O)N3)cc12` (stereo not given), the Change with Mus musculus [2] is less than -15%; in the assay on Mus musculus [1], -19%.
`O=S1NC(/C=C/c2ccc3ccccc3c2)=NO1` (stereo not given): in the assay with Mus musculus [5], the Change was less than -15%.
For `CN(C)C(=N)NC(=N)N` [METFORMIN], the Glucose level with Mus musculus [6] is 208 mg/dL; in the assay with Mus musculus [7], 253 mg/dL.
For the compound `CCc1cccc2cc(CC3=NOS(=O)N3)ccc12` (stereo not given), the Change in the assay with Mus musculus [2] was less than -15%; in the assay on Mus musculus [3] (setting [15]), -23%.
As for `COc1ccc(Cl)cc1C(=O)NCCc1ccc(S(=O)(=O)NC(=O)NC2CCCCC2)cc1` [GLYBURIDE], the Glucose level came to 311 mg/dL in the assay on Mus musculus [4]; 297 mg/dL in the assay with Mus musculus [8]; 110 mg/dL in the assay with Rattus norvegicus [9]; 71 mg/dL in the assay with Rattus norvegicus [10]; 51 mg/dL with Rattus norvegicus [11]; 55 mg/dL in the assay on Rattus norvegicus [12].
In the case of `CCc1c(CC2=NOS(=O)N2)ccc2ccccc12` (stereo not given), the Change is given as less than -15% with Mus musculus [2] and -24% in the assay on Mus musculus [3] (dose 5 mg/kg, in the assay text read “at 5 mg/kg” for “at 100 mg/kg”).
On to `COc1cccc2cc(CC3=NOS(=O)N3)ccc12` (stereo not given), for which the Change in the assay with Mus musculus [13] and in the assay on Mus musculus [14] was less than -15% throughout.
Consider `O=S1NC(Cc2ccc3ccccc3c2Br)=NO1` (stereo not given), for which, in the assay on Mus musculus [3] (dose 100 mg/kg), the Change was -40% and -21%.
As for `CC(C)(C1=NOS(=O)N1)c1ccc2ccccc2c1` (stereo not given), the Change with Mus musculus [5] is listed as less than -15%.
Consider `COc1ccc2ccc(CC3=NOS(=O)N3)cc2c1` (stereo not given), for which the Change in the assay with Mus musculus [1] was -19%.
In the case of `O=S1NC(CCc2ccc3ccccc3c2)=NO1` (stereo not given), in the assay with Mus musculus [5], the Change is given as -38%.
Take `Cc1ccc2ccc(CC3=NOS(=O)N3)cc2c1Br` (stereo not given): the Change in the assay on Mus musculus [1] is on record as -21%.
On to `O=S1NC(Cc2cc3ccccc3cc2Br)=NO1` (stereo not given), for which the Change in the assay on Mus musculus [2] was less than -15%; with Mus musculus [1], -28%.
For `O=S1NC(Cc2ccc3cc(Br)ccc3c2)=NO1` (stereo not given) the same measures were less than -15% and -25%.
On to `Cc1cc2ccccc2cc1CC1=NOS(=O)N1` (stereo not given), for which the Change in the assay on Mus musculus [3] (dose 100 mg/kg) was -36% and -20%.
For `O=S1NC(C(Cc2ccccc2)c2ccc3ccccc3c2)=NO1` (stereo not given), in the assay on Mus musculus [5], the Change is given as less than -15%.
On to `Cc1cc2ccccc2c(C)c1CC1=NOS(=O)N1` (stereo not given), for which the Change with Mus musculus [2] is on record as less than -15%; in the assay on Mus musculus [1], -45%.
In the case of `COc1cc2ccccc2cc1CC1=NOS(=O)N1` (stereo not given), in the assay with Mus musculus [14], the Change is -16%.

The values are drawn from ChEMBL document CHEMBL1126776, “Antihyperglycemic activity of novel naphthalenyl 3H-1,2,3,5-oxathiadiazole 2-oxides” (1993).
